Test results taken from ChEMBL document CHEMBL4725371, “A Novel Redox Modulator Induces a GPX4-Mediated Cell Death That Is Dependent on Iron and Reactive Oxygen Species” (J Med Chem, 2020).
The source made the active and inactive calls. No cut-off for these calls is given here.

Key:
BXPC-3 = assay: Cytotoxicity against human BXPC-3 cells measured after 72 hrs by MTT assay; format: functional, cell-based; conditions: BXPC-3, 72 h
How it was run: (§1)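 Cells were kept in RPMI 1640 with 10% FBS at 37 °C, 5% CO₂, under 35 passages. Cells were seeded, attached overnight and treated with compound or DMSO for 72 h. MTT was added at 0.3 mg/mL for 3 h, then dissolved in DMSO and read as absorbance at 570 nm. IC50 was fitted from the curve. Values are mean ± sd of three independent experiments.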

MIA PaCa-2 [1] = assay: Cytotoxicity against human MIA PaCa-2 cells measured after 72 hrs by MTT assay; format: functional, cell-based; conditions: MIA PaCa-2, 72 h; how it was run: as §1
PANC-1 = assay: Cytotoxicity against human PANC-1 cells measured after 72 hrs by MTT assay; format: functional, cell-based; conditions: PANC-1, 72 h; how it was run: as §1
MIA PaCa-2 [2] = assay: Induction of ferroptosis in human MIA PaCa-2 cells assessed as increase in lipid peroxidation at 0.5 uM measured after 24 hrs by C11-BODIPY dye based fluorescence assay; format: functional, cell-based
How it was run: (§2)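 MIA PaCa-2 cells were treated for the set time, then given 10 μM C11-BODIPY for 30 min at 37 °C and washed. Fluorescence was read at 581/591 nm (reduced dye) and 488/510 nm (oxidized dye). The intensity ratio was compared by unpaired t-test.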

[3] = Drug level in mouse plasma treated with QD394 at 500 uM measured after 0.5 hrs by LC-MS/MS analysis
MIA PaCa-2 [4] = assay: Induction of ferroptosis in human MIA PaCa-2 cells assessed as increase in lipid peroxidation at 20 to 40 uM measured after 24 hrs by C11-BODIPY dye based fluorescence assay; format: functional, cell-based; conditions: dose microM 20-40, time 24.0 hrs
How it was run: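 MIA PaCa-2 cells (RPMI 1640, 10% FBS, 37 °C, 5% CO2) exposed to compound for the set time, then 10 μM C11-BODIPY added for 30 min at 37 °C. After two DPBS washes, read in HBSS at 581/591 nm (reduced dye) and 488/510 nm (oxidized dye); emission ratio calculated, unpaired Student's t-test.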

MIA PaCa-2 [5] = assay: Inhibition glutathione synthesis in human MIA PaCa-2 cells at 1 to 2 uM measured after 2 to 4 hrs by GSH/GSSG-glo assay; format: functional, cell-based; conditions: dose microM 1-2, time hrs 2-4
How it was run: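 GSH/GSSG-Glo luminescent assay: 15,000–20,000 MIA PaCa-2 cells per well, attached overnight, treated 2 h and 4 h. Cells were lysed with total or oxidized glutathione reagent, then luciferin generation (30 min, room temperature) and detection reagents added. Luminescence was read after 15 min. Ratio was computed from net RLU as (total − GSSG)/(GSSG/2).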

CT26 = assay: Antitumor activity against mouse CT26 cells implanted in Balb/c mouse assessed as tumor shrinkage at 10 mg/kg, iv administered three times weekly for 17 days measured 4 hrs post-last dose; format: functional, organism-based; conditions: time 17.0 day
How it was run: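 Female Balb/c mice aged 5–6 weeks, implanted subcutaneously in right flank with 1 × 10⁶ CT-26 cells in DPBS. Dosing began 7 days later with randomisation (n = 5/group, mean tumour 97–117 mm³). IV dosing was 3 times weekly and IP dosing was given. Vehicle control given daily IP. Mice were euthanised four hours post-dose after 17 days of dosing.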

[6] = Drug level in CD-1 mouse colon at 10 mg/kg, iv measured after 1 hr by LC-MS/MS analysis; format: ADME, organism-based; conditions: in vivo
How it was run: (§3)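 Mice received 20 mg/kg PO or 10 mg/kg IV. Organs were collected after 1 h and homogenised in five-fold dissociation solvent. Homogenate was mixed with acetonitrile and internal standard and centrifuged at 3500 g for 10 min. Supernatant was analysed by LC-MS.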

[7] = Drug metabolism in CD-1 mouse plasma assessed as hydroxylation at 10 mg/kg, iv measured after 15 mins by LC-MS/MS analysis; format: ADME, organism-based; conditions: in vivo, 0.25 h
[8] = Plasma concentration in CD-1 mouse at 10 mg/kg, ip measured after 7 hrs by LC-MS/MS analysis; format: ADME, organism-based
How it was run: (§4)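 CD-1 mice dosed IP at 10 mg/kg or PO at 20 mg/kg, n=2 per route. Blood taken with heparinized pipettes at 0.5, 2, 4 and 7 h and spun at 15,000 rpm for 10 min. Plasma stored at −80 °C, then measured by LC-MS/MS.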

[9] = Drug level in CD-1 mouse colon at 20 mg/kg, po measured after 1 hr by LC-MS/MS analysis; format: ADME, organism-based; conditions: in vivo; how it was run: as §3
[10] = Plasma concentration in CD-1 mouse at 20 mg/kg, po measured after 7 hrs by LC-MS/MS analysis; format: ADME, organism-based; how it was run: as §4
MIA PaCa-2 [11] = assay: Down regulation of LRPPRC expression in human MIA PaCa-2 cells at 3 times IC50 measured after 4 hrs by proteomics analysis; format: functional, cell-based
[12] = Half life in mouse plasma at 500 uM by LC-MS/MS analysis; format: ADME, cell-free
How it was run: (§5)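 Compound (500 μM DMSO stock) was added at 1 μL per 500 μL pooled plasma. Samples were taken at 0, 0.17, 0.5, 1, 2 and 4 h and centrifuged at 3500 g for 10 min. Supernatant was run by LC-MS/MS. t1/2 came from the slope of ln(compound/internal standard peak area) against time.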

[13] = Half life in human plasma at 500 uM by LC-MS/MS analysis; format: ADME, cell-free; how it was run: as §5
[14] = Half life in mouse liver microsomes at 10 uM in presence of NADPH by LC-MS/MS analysis; format: ADME, Microsome; conditions: microsomes, 10 µM
How it was run: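 Compound (10 μM working solution in 0.1 M phosphate buffer with 3.3 mM MgCl₂) was incubated with mouse liver microsomes and NADPH. Verapamil served as reference. Samples were taken at 0, 5, 10, 15, 30, 45 and 60 min and centrifuged at 3500 g. Supernatant was run by LC-MS/MS. t1/2 came from the slope of ln(peak area ratio) against time.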

MIA PaCa-2 [15] = assay: Induction of reactive oxygen species in human MIA PaCa-2 cells at 5 to 10 uM measured after 30 mins in presence of N-acetylcysteine by CM-H2DCFDA dye based fluorescence assay; format: functional, cell-based; conditions: dose microM 5-10, time 30.0 min
How it was run: (§6)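 1.8 × 10⁴ cells per well were attached overnight, then loaded with 10 μM CM-H2DCFDA in HBSS for 40 min at 37 °C and washed. Compounds were added in HBSS. Fluorescence was read at Ex 483 / Em 530 nm. TBHP was the positive control. NAC at 3 mM was used where stated.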

[16] = Drug metabolism in CD-1 mouse plasma assessed as hydroxylation at 20 mg/kg, po measured after 15 mins by LC-MS/MS analysis; format: ADME, organism-based; conditions: in vivo, 0.25 h
MIA PaCa-2 [17] = assay: Down regulation of PNPT1 expression in human MIA PaCa-2 cells at 3 times IC50 measured after 4 hrs by proteomics analysis; format: functional, cell-based
MIA PaCa-2 [18] = assay: Induction of reactive oxygen species in human MIA PaCa-2 cells at 5 to 10 uM measured up to 4 hrs by CM-H2DCFDA dye based fluorescence assay; format: functional, cell-based; conditions: dose microM 5-10, time hrs <=4; how it was run: as §6
[19] = target: T1, Phospholipid hydroperoxide glutathione peroxidase GPX4 (Homo sapiens) (UniProt P36969); assay: Binding affinity to GPX4 in human PANC-1 cells assessed as protein destabilization by measuring reduction in melting temperature at 100 uM measured after 1 hr by thermal shift assay; format: cell-based
T1 sequence (whole entry): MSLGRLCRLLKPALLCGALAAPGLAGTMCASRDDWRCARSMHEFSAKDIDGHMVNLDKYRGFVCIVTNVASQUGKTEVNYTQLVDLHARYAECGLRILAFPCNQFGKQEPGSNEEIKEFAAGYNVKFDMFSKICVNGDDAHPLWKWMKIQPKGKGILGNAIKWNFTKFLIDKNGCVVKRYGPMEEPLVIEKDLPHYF

MIA PaCa-2 [20] = assay: Induction of ferroptosis in human MIA PaCa-2 cells assessed as increase in lipid peroxidation measured after 24 hrs by C11-BODIPY dye based fluorescence assay; format: functional, cell-based; how it was run: as §2
MIA PaCa-2 [21] = assay: Cytotoxicity against human MIA PaCa-2 cells transfected with GPX4 siRNA measured after 72 hrs by MTT assay; format: functional, cell-based

For `O=C1C(Nc2cccc3c2Cc2ccccc2-3)=CC(=O)c2ncncc21`, the IC50 (BXPC-3) was 4.5 µM, the IC50 (MIA PaCa-2 [1]) was 3.1 µM and the IC50 (PANC-1) was 4.7 µM.

For `O=C1C(Nc2ccc(-c3cc(Cl)cc(Cl)c3)cc2)=CC(=O)c2ncncc21`, the IC50 (BXPC-3) was 3.3 µM, the IC50 (MIA PaCa-2 [1]) was 3.1 µM and the IC50 (PANC-1) was 1.9 µM.

Work on `O=C1C(Nc2cccc(-c3ccccc3)c2)=CC(=O)c2ncncc21` yielded an IC50 (BXPC-3) of 5.1 µM, an IC50 (MIA PaCa-2 [1]) of 2.4 µM and an IC50 (PANC-1) of 2.3 µM.

In the case of `COC(=O)c1ccc([C@H]2c3[nH]c4ccccc4c3C[C@H](C(=O)OC)N2C(=O)CCl)cc1`, the Activity (MIA PaCa-2 [2]) is reported as “Active”.

For `COc1c(Nc2ccc(N3CCN(C)CC3)cc2)cc(OC)c2ncncc12`, the Drug uptake [3] was “Active”.

`O=C1C(Nc2ccc(C3CCCCC3)cc2)=CC(=O)c2ncncc21` showed an IC50 (BXPC-3) of 0.5 µM, an IC50 (MIA PaCa-2 [1]) of 1.2 µM and an IC50 (PANC-1) of 0.9 µM.

With `CCOc1ccccc1-n1c(C(C)N2CCN(C(=O)COc3ccc(Cl)cc3)CC2)nc2ccccc2c1=O` (stereo not given) the Activity (MIA PaCa-2 [4]) was “Active”.

With `O=C1C(Nc2ccc(N3CCCCC3)cc2)=CC(=O)c2ncncc21` the IC50 (BXPC-3) was 2.5 µM, the IC50 (MIA PaCa-2 [1]) was 2.4 µM and the IC50 (PANC-1) was 1.4 µM.

With `CCCCS(=N)(=O)CCC(N)C(=O)O` (stereo not given) the inhibition (MIA PaCa-2 [5]) was “Active”.

For `CN1C(O)CN(c2ccc(NC3=CC(=O)c4ncncc4C3=O)cc2)CC1O` (stereo not given), the Drug uptake [3] was “Active”.

For `CC1=C(Nc2ccc(N3CCN(C)CC3)cc2)C(=O)c2cncnc2C1=O`, the Activity (CT26) was “Active”, the Drug uptake [6] was 0.3 mg/kg and the IC50 (BXPC-3) was 0.87 µM. For the same molecule, the Drug metabolism [7] was “Metabolite_Detected”, the concentration at 7 h [8] was 6.7 ng/mL and the Drug uptake [9] was 0.3 mg/kg. For the same molecule, the concentration at 7 h [10] was 3.4 ng/mL, the Activity (MIA PaCa-2 [11]) was “Active” and the IC50 (MIA PaCa-2 [1]) was 3.63 µM. The half-life at 500 µM [12] was greater than 2 h, the half-life at 500 µM [13] was greater than 2 h and the t1/2 [14] was 0.743 h. The Activity (MIA PaCa-2 [15]) was “inactive”, the Drug metabolism [16] was “Metabolite_Detected” and the Activity (MIA PaCa-2 [17]) was “Active”. The IC50 (PANC-1) was 0.38 µM, the Activity (MIA PaCa-2 [18]) was “Active” and the Activity [19] was “Dose-dependent effect”. For the same molecule, the Activity (MIA PaCa-2 [20]) was “Dose-dependent effect” and the Activity (MIA PaCa-2 [21]) was “inactive”.
